Measured values taken from the RNAGym collection of RNA variant scans (doi:10.1038/nmeth.2970).

B1: GFP aptamer (parent)
chain: GCUUCUGGACUGCGAUGGGAGCACGAAACGUCGUGGCGCAAUUGGGUGGGGAAAGUCCUUAAAAGAGGGCCACCACAGAAGC

Variants of: B1
Assay: HiTS-RAP
Conditions: with EGFP
Method in brief: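 Aptamer DNA templates carrying a T7 promoter and ter site were sequenced on an Illumina GAIIx flowcell, then transcribed in situ by T7 RNA polymerase and halted by GST-Tus (30 minutes, 37°C). Clusters were imaged after 30-minute room-temperature equilibration with EGFP-mOrange at 0.04 nM to 625 nM in fivefold steps. Intensities were decay-corrected, normalised to sequencing intensity and averaged per sequence. Kd came from weighted Hill fits per lane, geometrically averaged over three lanes, with non-rising sequences set to 125 nM.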

Variant | Kd [nM]
U47A | 8.14
U47C | 8.1
U47G | 5.28
C39U | 10.3
C39G | 9.2
A27G C73U | 10.5
G25A U43C | 2.24
A27G G68A | 17.3
C29U U31C | 2.86
G14U | 4.92
U42G | 7.09
U42C | 6.72
U42A | 31.8
A27G C74U | 3.31
A66G | 11.2
A66U | 8.88
G65A | 12.4
G65U | ≥ 125
G65C | 35.3
U31C G68A | 28.1
U31C A40G | 4.07
A15G A28G | 3.9
A20G U60A | 7.33
U31C U42C | 19.5

Variant | Kd [nM]
G36U | ≥ 125
G36A | 63.3
G36C | ≥ 125
C22U A27G | 9.49
U43C A77G | 5.23
A28G C58U | 1.28
U16C A28G | 4.74
C70A | 79.2
C70G | 43.1
C70U | 7.23
A27G A75G | 5.08
A80G | 3.57
A80U | 6.99
A80C | 12.1
A75C | 26.6
A75U | 26.3
A75G | 9.8
A20G G44A | 13
G68U | 15.9
G68C | 55.4
G68A | 27.5
A27U | 3.98
A27G | 4.28
A27C | 4.47

Variant | Kd [nM]
U31C A75G | 14
A77C | 15.3
A77G | 4.77
A77U | 10.8
C22U C58U | 12.7
U31C G44A | 1.82
A23G A26G | 35.8
A54U | ≥ 125
A54C | ≥ 125
A54G | 65.4
G45A | 28.2
G45C | 178
G45U | 22.7
A28G A79G | 3.44
A63U | ≥ 125
A63C | ≥ 125
A63G | 8.55
G17U | 5.8
G17C | ≥ 125
G17A | ≥ 125
G25A A27G | 5.68
U16C | 6.81
U16G | 2.69
U16A | 5.38

Variant | Kd [nM]
G30A A75G | 41.1
G44U | 93.2
G44C | 34.8
G44A | 5.26
G48U | 21.3
G48A | ≥ 125
G48C | ≥ 125
C29U U34C | 20.1
A41G C74U | 5.07
A20G A79G | 37.9
C32U C70U | 11.5
C76U | 37.1
C76G | 28.8
C76A | 13.6
G25A C32U | 13.6
C29U C74U | 1.86
A26G U31C | 3.77
G25A C58U | 2.17
A20G G25A | 10.8
A15G G25A | 2.42
A15G A27G | 5.3
U56A | ≥ 125
U56C | ≥ 125
U56G | 3.15

Variant | Kd [nM]
A28G G44A | 4.96
G33A C73U | 8.48
A15G | 4.76
A15C | 66.2
A15U | 10.3
A72G C73U | 8.64
C22U G68A | 18
G25A A26G | 6.06
U42C U47C | 19.6
A20G U31C | 35.3
G30U | 3.95
G30A | 4.37
G30C | 4.2
C22U A28G | 10.1
A20G A23G | 1.51
G33A A79G | 11.9
C22U U43C | 2.31
A53U | 118
A53G | 33.3
A23G A27G | 5.79
C71U | 14.5
C71G | 37.3
C71A | ≥ 125
A28G A77G | 2.55

Variant | Kd [nM]
C22U A41G | 21.2
U43G | 19.5
U43A | 5.22
U43C | 4.76
A20G A41G | 19.6
A27G C70U | 17
A66G C74U | 12.3
C32U U43C | 2.27
C24U G33A | 5.72
A28G U42C | 6.79
A26G C32U | 5.01
U47C C73U | 44.3
G25A A77G | 3.54
A64G | ≥ 125
A64U | ≥ 125
A64C | ≥ 125
G55A | ≥ 125
G55U | 9.31
G55C | 50.8
C74U | 6.27
C74G | 14.5
C74A | 28.9
A23G C74U | 2.27
U59A | 10.1

Variant | Kd [nM]
U59G | 6.85
U59C | 16.6
A27G A79G | 2.94
C37U U43C | 12.8
A27G G30A | 2.45
G25A A28G | 5.89
A28U | 4.46
A28C | 6.92
A28G | 4.55
A26G A77G | 3.88
C32A | 3.24
C32U | 4.26
C32G | 4.95
C24U C58U | 2.39
C37U A77G | 2.53
A52G | 12.3
A52U | ≥ 125
A52C | 43.6
A61U | 4.9
A61G | 3.47
A61C | 5.03
A23U | 11.2
A23G | 5.87
